Data on three molecules can be found in ChEMBL document CHEMBL3244414, “Structure-activity relationships among the O-acyl derivatives of leucomycin. Correlation of minimal inhibitory concentrations with binding to Escherichia coli ribosomes” (J Med Chem, 1977).

SMILES strings stand for the structures. ≈ marks a conversion by molar mass, not a printed value.

In one experiment the test system is Staphylococcus aureus. Description: Antimicrobial activity against Staphylococcus aureus ATCC 6538P by agar dilution method. It is filed as functional. Conditions: Staphylococcus aureus, ATCC 6538P; read-out: MIC. A digest of the protocol:
(§1)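 Read-out is the minimal inhibitory concentration, found by agar dilution against the named strain.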

For the next experiment, the system named is Bacillus spizizenii. The experiment in a line: Antimicrobial activity against Bacillus subtilis ATCC 6633 by agar dilution method. It is filed as functional. Conditions: Bacillus spizizenii, ATCC 6633; read-out: MIC. A digest of the protocol: as §1
The next experiment deals with Bacterial 70S ribosome. Description: (§2) Displacement of [14C]erythromycin from Escherichia coli ribosomes after 30 mins by scintillation spectrometer analysis. A digest of the protocol:
(§3)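 NH4Cl-washed E. coli ribosomes with [14C]erythromycin A and varied competitor concentrations in 0.01 M Tris-HCl pH 7.2, 0.1 M KCl, 0.004 M MgCl2, 0.01 M NH4Cl. Incubated 30 min at 24 °C, stopped by dilution in cold Tris/KCl/MgCl2 buffer, membrane-filtered, washed three times, dried, scintillation counted. Reports the concentration giving 50% inhibition of binding.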

Experiment [1] concerns the target Bacterial 70S ribosome (Bacteria) (UniProt P0A7V0+P60723+P0AG67+P0A7R5+P0A7R9+P0A7S3+P0A7S9+P0AG59+P0ADZ4+P0A7T3+P0AG63+P0A7T7+P0A7U3+P0A7U7+P68679+P0A7V3+P0A7V8+P0A7W1+P02358+P02359+P0A7W7+P0A7X3+P0A7J3+P0A7J7+P0AA10+P0ADY3+P02413+P0ADY7+P0AG44+P0C018+P0A7K6+P0A7L0+P0A7L3+P0AG48+P61175+P0ADZ0+P60624+P68919+P0A7L8+P0A7M2+P0A7M6+P60422+P0AG51+P0A7N1+P0A7M9+P0A7N4+P0A7N9+P0A7P5+P0A7Q1+Q2EEQ2+P0A7Q6+P60438+P62399+P0AG55+P0A7K2). Described as §2. A digest of the protocol: as §3

The test system of the next experiment is Klebsiella pneumoniae. The experiment in a line: Antimicrobial activity against Klebsiella pneumoniae ATCC 10031 by agar dilution method. It is filed as functional. Particulars: Klebsiella pneumoniae, ATCC 10031; read-out: MIC. A digest of the protocol: as §1

In the case of `CO[C@@H]1[C@@H](O[C@@H]2O[C@H](C)[C@@H](O[C@H]3C[C@@](C)(O)[C@@H](O)[C@H](C)O3)[C@H](N(C)C)[C@H]2O)[C@@H](CC=O)C[C@@H](C)[C@@H](O)/C=C/C=C/C[C@@H](C)OC(=O)C[C@H]1OC(C)=O`, the results for the minimum inhibitory concentration (MIC) with Staphylococcus aureus, with Bacillus spizizenii and in the experiment with Klebsiella pneumoniae were 12.5 µg/mL (≈ 16.8 µM), 6.3 µg/mL (≈ 8.47 µM) and 100 µg/mL (≈ 134 µM), respectively. On Bacterial 70S ribosome, this molecule yielded a half-maximal inhibitory concentration (IC50) of 10700 nM. Further, in experiment [1], the pK50 turned out to be 5.
For `CO[C@@H]1[C@@H](O[C@@H]2O[C@H](C)[C@@H](O[C@H]3C[C@@](C)(O)[C@@H](OC(=O)CC(C)C)[C@H](C)O3)[C@H](N(C)C)[C@H]2O)[C@@H](CC=O)C[C@@H](C)[C@@H](OC(=O)C(C)C)/C=C/C=C/C[C@@H](C)OC(=O)C[C@H]1OC(C)=O`, the MIC with Staphylococcus aureus came out at 3.1 µg/mL (≈ 3.45 µM); in the experiment on Bacillus spizizenii it was 0.8 µg/mL (≈ 0.891 µM); with Klebsiella pneumoniae it was 100 µg/mL (≈ 111 µM). In addition, the 50% inhibitory concentration (IC50) on Bacterial 70S ribosome came out at 2000 nM. The molecule also came in with a pK50 in experiment [1] of 5.7.
As to `CCC(=O)O[C@H]1[C@H](C)O[C@@H](O[C@H]2[C@H](N(C)C)[C@@H](O)[C@H](O[C@H]3[C@@H](CC=O)C[C@@H](C)[C@@H](O)/C=C/C=C/C[C@@H](C)OC(=O)C[C@@H](OC(C)=O)[C@@H]3OC)O[C@@H]2C)C[C@@]1(C)O`, the MIC was 1.6 µg/mL (≈ 2 µM) with Staphylococcus aureus, 3.1 µg/mL (≈ 3.88 µM) in the experiment on Bacillus spizizenii and 50 µg/mL (≈ 62.5 µM) in the experiment on Klebsiella pneumoniae. Besides, the IC50 on Bacterial 70S ribosome amounted to 1900 nM. Also, the pK50 in experiment [1] was 5.7.
